# Results pooled from the literature.
# Each line is one published result; the experiments were not run side by side.
# Organism: Hepatitis C virus
# Read-out: viral replication
# Action: inhibitor
Structure (SMILES),assay,test system,setting,EC50
O=C1O[C@H]2[C@@H]3OC(=O)c4cc(O)c(O)c(O)c4-c4c(O)c(O)c5oc(=O)c6c(c(O)c(O)c7oc(=O)c4c5c76)-c4c(cc(O)c(O)c4O)C(=O)OC[C@H]3OC(O)[C@@H]2OC(=O)c2cc(O)c(O)c(O)c2-c2c1cc(O)c(O)c2O (mixture of isomers),,"Huh-7, GETYPE2A","48 h, replicon",~100000 nM
CN1CCN([C@@H](c2ccccc2)c2ccc(Cl)cc2)CC1,,"Huh-7.5.1, GETYPE2A","48 h, replicon",24 nM
C[C@H](NC(=O)OCc1ccccc1)C(=O)Nc1ccc(C2S/C(=N\c3cccc(F)c3)N(Cc3ccco3)C2=O)cc1 (stereo partly shown),,"Huh-7, GETYPE1B",replicon,570 nM
C=C1/C(=C\C=C2/CCC[C@]3(C)[C@@H]([C@H](C)CCCC(C)(C)O)CC[C@@H]23)C[C@@H](O)C[C@@H]1O,luciferase,GETYPE2A,"72 h, replicon",5430 nM
COc1nc(N)nc2c1ncn2[C@@H]1O[C@H](COP(=O)(N[C@@H](C)C(=O)OCC(C)(C)C)Oc2cccc3ccccc23)[C@@H](O)[C@@]1(C)O (stereo partly shown),,GETYPE1A,"96 h, replicon",1.4 nM
COC(=O)N[C@H](C(=O)N1CCC[C@H]1c1ncc(-c2ccc(-c3ccc(-c4cnc([C@@H]5CCCN5C(=O)[C@@H](NC(=O)OC)C(C)C)[nH]4)cc3)cc2)[nH]1)C(C)C,,GETYPE2A,replicon,0.103 nM
CCC(CC)COC(=O)[C@H](C)N[P@](=O)(OC[C@H]1O[C@@](C#N)(c2ccc3c(N)ncnn23)[C@H](O)[C@@H]1O)Oc1ccccc1,,"Huh7.5, GETYPE3 GETYPE3A",replicon,190 nM
C=C1CC[C@H](O)C/C1=C/C=C1\CCC[C@]2(C)[C@@H]([C@H](C)/C=C/[C@H](C)C(C)C)CC[C@@H]12,luciferase,"BM4-5, GETYPE1B","72 h, replicon",12800 nM
O=c1oc2c(O)c(O)cc3c(=O)oc4c(O)c(O)cc1c4c23,,"Huh-7, GETYPE2A","48 h, replicon",~60000 nM
CCC(=O)Nc1cc(C(=O)Nc2ccc(CN3CCN(C)CC3)c(C(F)(F)F)c2)ccc1OC,qPCR,"Huh7.5, GETYPE2A",72 h,< 1500 nM
